# Assay results from ChEMBL document CHEMBL5653617, “Inhibition of BRD4 attenuates tumor cell self-renewal and suppresses stem cell signaling in MYC driven medulloblastoma” (Oncotarget, 2014).
# Activity calls are given as the source filed them. No cut-off for these calls is given here.
# Assays:
# [1] = target: Bromodomain-containing protein 4 (Homo sapiens) (UniProt O60885); settings: Daoy, dose 300.0 nM
# Daoy [2] = experiment: Antitumor activity against human Daoy cells xenografted in athymic nude mice assessed as induction of senescence at 50 mg/kg, ip measured after 5 days by beta-galactosidase staining based analysis; type: functional, organism-based; settings: time 5.0 day
# In short: (§1)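 Daoy cells (1.0×10^7 in PBS) injected into the flank of athymic nude mice. Once tumors were palpable, drug given 50 mg/kg i.p. with DMSO as vehicle control. Animals were sacrificed after a 5-day treatment. Tumors were assessed by Ki67 IHC and by senescence-associated β-galactosidase staining.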
# D425 Med [3] = experiment: Induction of cell cycle arrest in human D425 Med cells assessed as accumulation of cells at G1 phase at 300 nM incubated for 48 hrs by flow cytometry analysis (reference value: 33.715 +/- 0.495%); type: functional
# Daoy [4] = experiment: Inhibition of E2F1 activity in human Daoy cells at 100 to 300 nM by luciferase based reporter assay; type: functional, cell-based; settings: dose 100-300 nM
# In short: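 Cignal pathway reporter system using an E2F1-responsive luciferase reporter. Cells seeded in 24-well plates and transfected with Surefect. DMSO or drug added 8 h later, then incubated a further 24 h before luciferase readout.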
# D283 Med [5] = experiment: Suppression of human D283 Med cells self-renewal cultured in serum free condition assessed as reduction in formation of new neurosphere at 300 nM; type: functional, cell-based
# In short: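 Cells grown as neurospheres in serum-free medium for 48 h, dissociated, and seeded in a limiting dilution from 1000 to 1 cell/well, with 300 nM drug or DMSO. After 7 days in serum-free culture, neurospheres per well counted and plotted against cells seeded.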
# D283 Med [6] = experiment: Antiproliferative activity in human D283 Med cells assessed as inhibition of cell growth at 300 nM by flow cytometry analysis; type: functional, cell-based
# In short: (§2)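 ViaCount flow cytometric cell count. Cells seeded in medium, DMSO or drug added 24 h later, cultured a further 48 h. Cells then pelleted, washed, stained with Viacount reagent and counted on a Guava cytometer. Vehicle control DMSO.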
# Daoy [7] = experiment: Induction of cell cycle arrest in human Daoy cells assessed as G2/M phase cells at 300 nM incubated for 48 hrs by flow cytometry analysis (reference value: 33.94 +/- 1.46%); type: functional
# [8] = target: Bromodomain-containing protein 4 (Homo sapiens) (UniProt O60885); settings: Daoy, dose 300.0 nM; remark: listed apart in the source
# Medulloblastoma cell = experiment: Cytotoxicity against patient-derived Medulloblastoma cells assessed as reduction in cell viability at 300 nM by LDH assay; type: functional, cell-based; settings: Homo sapiens
# In short: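 Primary tumor slices cultured as described and treated daily from day 5 with DMSO, 300 nM drug, or mitomycin C (50 ug/mL). Spent medium was collected at each change and stored at -80 °C. LDH activity was measured by kit and normalized to the mitomycin C treatment.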
# Daoy [9] = experiment: In vivo inhibition of BRD4 in athymic nude mouse xenografted with human Daoy cells assessed as reduction in SOX2 protein expression in tumor at 50 mg/kg, ip measured after 5 days by immunofluorescence analysis; type: functional, organism-based; settings: time 5.0 day
# In short: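 Tumors from Daoy flank xenografts in nude mice treated 50 mg/kg i.p. or DMSO vehicle for 5 days, then sacrificed. SOX2 protein detected by immunofluorescence on tumor sections.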
# [10] = target: Bromodomain-containing protein 4 (Homo sapiens) (UniProt O60885); settings: D425 Med, dose 300.0 nM
# [11] = target: Bromodomain-containing protein 4 (Homo sapiens) (UniProt O60885); settings: D283 Med, dose 300.0 nM
# [12] = target: Bromodomain-containing protein 4 (Homo sapiens) (UniProt O60885); settings: D283 Med, dose 300.0 nM; remark: listed apart in the source
# [13] = target: Bromodomain-containing protein 4 (Homo sapiens) (UniProt O60885); settings: D458 Med, dose 300.0 nM
# Daoy [14] = experiment: Induction of senescence in human Daoy cells assessed as increase in p16 mRNA expression at 300 nM by RT-qPCR analysis; type: functional, cell-based
# In short: (§3)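 Cells treated with 300 nM drug or DMSO. p16, p21 and p27 mRNA measured by TaqMan qPCR with ΔΔCt quantitation, in triplicate.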
# Daoy [15] = experiment: Induction of senescence in human Daoy cells assessed as increase in p27 mRNA expression at 300 nM by RT-qPCR analysis; type: functional, cell-based
# In short: as §3
# [16] = target: Bromodomain-containing protein 4 (Homo sapiens) (UniProt O60885); settings: Daoy, dose 300.0 nM; remark: listed apart in the source
# [17] = target: Bromodomain-containing protein 4 (Homo sapiens) (UniProt O60885); settings: D425 Med, dose 300.0 nM; remark: listed apart in the source
# Daoy [18] = experiment: In vivo inhibition of BRD4 in athymic nude mouse xenografted with human Daoy cells assessed as reduction in SOX2 mRNA expression in tumor at 50 mg/kg, ip measured after 5 days by RT-qPCR analysis; type: functional, organism-based; settings: time 5.0 day
# In short: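 Xenograft tumors from mice dosed 50 mg/kg i.p. or DMSO vehicle, n = 3 each. SOX2 mRNA measured by TaqMan qPCR with ΔΔCt quantitation, in triplicate.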
# Daoy [19] = experiment: Antitumor activity against human Daoy cells xenografted in athymic nude mice assessed as inhibition of proliferation at 50 mg/kg, ip measured after 5 days by Ki67 staining based analysis; type: functional, organism-based; settings: time 5.0 day
# In short: as §1
# D425 Med [20] = experiment: Inhibition of colony formation in human D425 Med cells at 100 to 300 nM incubated for 8 to 11 days by NBT staining based methyl cellulose colony growth assay; type: functional, cell-based; settings: dose 100-300 nM, time 8-11 day
# In short: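 500 cells/well suspended in DMEM with methyl cellulose (1.3% final) containing 150 or 300 nM drug or DMSO, plated in triplicate. Colonies formed over 8–11 days, then stained with NBT (1 mg/ml) for 24 h at 37 °C. Colonies of ≥50 cells counted.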
# [21] = target: Bromodomain-containing protein 4 (Homo sapiens) (UniProt O60885); settings: D458 Med, dose 300.0 nM; remark: listed apart in the source
# D283 Med [22] = experiment: Induction of cell cycle arrest in human D283 Med cells assessed as accumulation of cells at G1 phase at 300 nM incubated for 48 hrs by flow cytometry analysis (reference value: 23.47 +/- 0.29%); type: functional
# [23] = target: Bromodomain-containing protein 4 (Homo sapiens) (UniProt O60885); settings: D425 Med, dose 300.0 nM; remark: listed apart in the source
# [24] = target: Bromodomain-containing protein 4 (Homo sapiens) (UniProt O60885); settings: Daoy, dose 300.0 nM; remark: listed apart in the source
# D458 Med = experiment: Antiproliferative activity in human D458 Med cells assessed as inhibition of cell growth at 300 nM by flow cytometry analysis; type: functional, cell-based
# In short: as §2
# Daoy [25] = experiment: Induction of senescence in human Daoy cells assessed as increase in beta-galactosidase level at 75 to 300 nM measured after 7 days by staining based analysis; type: functional, cell-based; settings: dose 75-300 nM, time 7.0 day
# In short: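 Daoy cells treated with 75 or 300 nM drug or DMSO. Senescence-associated β-galactosidase staining performed after 7 days. Positive cells counted per high power field.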
# [26] = target: Bromodomain-containing protein 4 (Homo sapiens) (UniProt O60885); settings: D283 Med, dose 300.0 nM; remark: listed apart in the source
compound,measurement,setting,value
Cc1sc2c(c1C)C(c1ccc(Cl)cc1)=N[C@@H](CC(=O)OC(C)(C)C)c1nnc(C)n1-2,inhibition,[1],Active
same,Activity,Daoy [2],Active
same,Activity,D425 Med [3],39.393%
same,inhibition,Daoy [4],Active
same,Activity,D283 Med [5],Active
same,Activity,D283 Med [6],Active
same,Activity,Daoy [7],16.813%
same,inhibition,[8],Active
same,Activity,Medulloblastoma cell,inactive
same,inhibition,Daoy [9],Active
same,inhibition,[10],Active
same,inhibition,[11],Active
same,inhibition,[12],Active
same,inhibition,[13],Active
same,Activity,Daoy [14],Active
same,Activity,Daoy [15],Active
same,inhibition,[16],Active
same,inhibition,[17],Active
same,inhibition,Daoy [18],Active
same,Activity,Daoy [19],Active
same,inhibition,D425 Med [20],Active
same,inhibition,[21],Active
same,Activity,D283 Med [22],30.373%
same,inhibition,[23],Active
same,inhibition,[24],Active
same,Activity,D458 Med,Active
same,Activity,Daoy [25],Active
same,inhibition,[26],Active
